Data published in ChEMBL document CHEMBL1833861 (J Med Chem, 2011).
The source made the active and inactive calls. The rule behind the calls is not given here.

Columns and labels:
[1] = target: T1, Neuronal acetylcholine receptor; alpha4/beta2 (Homo sapiens, UniProt P17787+P43681); experiment: Antagonist activity at human alpha4beta2 nAChR expressed in SH-EP1 cells assessed as inhibition of carbamylcholine-induced 86Rb+ ion efflux by liquid scintillation counting relative to mecamylamine; type: functional, cell-based
[2] = target: Neuronal acetylcholine receptor; alpha4/beta4 (Rattus norvegicus, UniProt P09483+P12392); experiment: Displacement of [3H]epibatidine from rat alpha4beta4 nAChR receptor; type: protein-complex assay
[3] = tested on: Mus musculus; experiment: Antidepressant activity in BALB/cJ mouse assessed as decrease in immobility time at 30 mg/kg, ip after 30 mins by forced swim test; type: functional, organism-based; design: dose 30 mg/kg
Procedure, shortened: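 Male BALB/cJ mice, 8–10 weeks old; compound in injectable water given ip at 10 mL/kg. Sertraline (10 or 20 mg/kg) served as positive control. 30 min post-dose, each mouse placed in a glass cylinder with 12 cm of 23 ± 1 °C water; immobility (floating) timed over a 6 min trial. n = 10/group; ANOVA with post hoc test.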

[4] = target: T1, Neuronal acetylcholine receptor; alpha4/beta2; experiment: Agonist activity at human alpha4beta2 nAChR expressed in human SH-EP1 cells assessed as increase of carbamylcholine-induced 86Rb+ ion efflux by liquid scintillation counting; type: functional, cell-based
[5] = species: Rattus norvegicus; experiment: Selectivity ratio of Ki for rat alpha4beta2 nAChR over Ki for rat alpha3beta4 nAChR
[6] = target: Neuronal acetylcholine receptor; alpha3/beta4 (Rattus norvegicus, UniProt P04757+P12392); experiment: Displacement of [3H]epibatidine from rat alpha3beta4 nAChR receptor; type: protein-complex assay
[7] = target: T2, Neuronal acetylcholine receptor; alpha4/beta2 (Rattus norvegicus, UniProt P09483+P12390); experiment: Displacement of [3H]epibatidine from rat alpha4beta2 receptor expressed in HEK cells; type: cell-based, HEK293
Procedure, shortened: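 Competition binding of [3H]epibatidine to membrane fractions from HEK cells stably transfected with rat α4 and β2 subunits; Ki values for blockade of specific binding.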

[8] = target: Neuronal acetylcholine receptor; alpha2/beta2 (Rattus norvegicus, UniProt P12389+P12390); experiment: Displacement of [3H]epibatidine from rat alpha2beta2 receptor; type: protein-complex assay
[9] = target: Neuronal acetylcholine receptor; alpha2/beta4 (Rattus norvegicus, UniProt P12389+P12392); experiment: Displacement of [3H]epibatidine from rat alpha2beta4 receptor; type: protein-complex assay
[10] = target: T1, Neuronal acetylcholine receptor; alpha4/beta2; experiment: Agonist activity at human alpha4beta2 nAChR expressed in human SH-EP1 cells assessed as increase of carbamylcholine-induced 86Rb+ ion efflux by liquid scintillation counting relative to carbamylcholine; type: functional, cell-based
[11] = target: T1, Neuronal acetylcholine receptor; alpha4/beta2; experiment: Antagonist activity at human alpha4beta2 nAChR expressed in SH-EP1 cells assessed as inhibition of carbamylcholine-induced 86Rb+ ion efflux by liquid scintillation counting; type: functional, cell-based
[12] = target: T2, Neuronal acetylcholine receptor; alpha4/beta2; experiment: Displacement of [3H]epibatidine from rat alpha4beta2 nAChR receptor; type: protein-complex assay
[13] = target: Neuronal acetylcholine receptor; alpha3/beta2 (Rattus norvegicus, UniProt P04757+P12390); experiment: Displacement of [3H]epibatidine from rat alpha3beta2 receptor; type: protein-complex assay
Sequence of Neuronal acetylcholine receptor; alpha3/beta2 (P04757 whole entry): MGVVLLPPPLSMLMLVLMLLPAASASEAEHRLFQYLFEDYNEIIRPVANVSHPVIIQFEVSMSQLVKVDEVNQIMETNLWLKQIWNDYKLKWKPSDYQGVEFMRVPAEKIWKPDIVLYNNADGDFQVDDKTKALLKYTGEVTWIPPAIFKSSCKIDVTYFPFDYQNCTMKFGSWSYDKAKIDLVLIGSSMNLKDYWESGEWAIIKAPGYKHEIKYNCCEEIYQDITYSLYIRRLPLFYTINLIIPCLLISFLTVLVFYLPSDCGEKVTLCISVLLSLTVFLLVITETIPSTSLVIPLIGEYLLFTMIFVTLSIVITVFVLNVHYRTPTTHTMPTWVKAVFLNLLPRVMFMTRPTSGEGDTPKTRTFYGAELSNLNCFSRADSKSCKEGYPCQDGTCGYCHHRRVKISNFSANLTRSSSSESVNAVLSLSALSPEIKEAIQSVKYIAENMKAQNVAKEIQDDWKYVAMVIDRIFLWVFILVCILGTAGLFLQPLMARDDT
Sequence of Neuronal acetylcholine receptor; alpha3/beta2 (P12390 whole entry): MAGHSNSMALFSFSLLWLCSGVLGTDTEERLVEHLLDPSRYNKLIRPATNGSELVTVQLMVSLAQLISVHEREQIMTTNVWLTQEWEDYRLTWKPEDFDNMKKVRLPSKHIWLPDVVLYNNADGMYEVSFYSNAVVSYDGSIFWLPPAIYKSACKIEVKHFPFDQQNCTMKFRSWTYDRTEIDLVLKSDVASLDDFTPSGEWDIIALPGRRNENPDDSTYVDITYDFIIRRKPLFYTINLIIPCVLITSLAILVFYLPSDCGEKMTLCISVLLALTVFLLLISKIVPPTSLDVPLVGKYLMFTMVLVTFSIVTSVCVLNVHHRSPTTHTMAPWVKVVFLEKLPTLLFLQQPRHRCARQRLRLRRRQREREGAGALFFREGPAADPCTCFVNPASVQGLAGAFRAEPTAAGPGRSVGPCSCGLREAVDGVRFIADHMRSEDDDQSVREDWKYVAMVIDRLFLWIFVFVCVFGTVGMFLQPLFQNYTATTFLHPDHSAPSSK

T2 sequence (P09483 whole entry): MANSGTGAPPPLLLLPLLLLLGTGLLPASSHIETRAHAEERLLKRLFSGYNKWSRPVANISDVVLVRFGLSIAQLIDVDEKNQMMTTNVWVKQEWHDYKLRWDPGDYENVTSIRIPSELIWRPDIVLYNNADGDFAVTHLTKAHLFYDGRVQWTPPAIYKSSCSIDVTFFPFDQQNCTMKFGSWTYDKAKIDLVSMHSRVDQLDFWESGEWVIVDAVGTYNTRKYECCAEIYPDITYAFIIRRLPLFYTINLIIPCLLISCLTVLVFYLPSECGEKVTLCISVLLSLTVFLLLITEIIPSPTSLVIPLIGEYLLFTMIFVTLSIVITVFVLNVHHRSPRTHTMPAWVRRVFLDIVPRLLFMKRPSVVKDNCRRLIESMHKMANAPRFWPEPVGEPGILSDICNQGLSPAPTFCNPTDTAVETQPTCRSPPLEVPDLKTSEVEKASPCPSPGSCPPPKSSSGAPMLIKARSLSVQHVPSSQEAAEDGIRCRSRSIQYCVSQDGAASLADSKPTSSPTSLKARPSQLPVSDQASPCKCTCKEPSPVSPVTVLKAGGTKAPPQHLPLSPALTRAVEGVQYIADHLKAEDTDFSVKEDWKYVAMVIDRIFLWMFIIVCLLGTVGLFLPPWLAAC
T2 sequence (P12390 whole entry): as the sequence (P12390 whole entry) above
T1 sequence (P17787 whole entry): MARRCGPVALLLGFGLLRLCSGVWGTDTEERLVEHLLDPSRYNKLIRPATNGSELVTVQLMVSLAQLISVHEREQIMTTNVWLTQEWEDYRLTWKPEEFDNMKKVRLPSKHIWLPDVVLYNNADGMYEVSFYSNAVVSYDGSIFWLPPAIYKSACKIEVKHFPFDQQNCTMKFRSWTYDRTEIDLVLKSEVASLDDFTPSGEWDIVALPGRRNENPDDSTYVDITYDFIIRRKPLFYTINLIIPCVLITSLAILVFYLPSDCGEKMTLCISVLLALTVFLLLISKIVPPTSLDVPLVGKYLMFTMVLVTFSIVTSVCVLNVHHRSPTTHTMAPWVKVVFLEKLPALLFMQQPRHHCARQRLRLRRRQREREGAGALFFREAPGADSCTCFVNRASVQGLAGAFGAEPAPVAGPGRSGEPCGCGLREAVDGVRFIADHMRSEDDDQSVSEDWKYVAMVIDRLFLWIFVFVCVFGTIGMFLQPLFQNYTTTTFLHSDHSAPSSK
T1 sequence (P43681 whole entry): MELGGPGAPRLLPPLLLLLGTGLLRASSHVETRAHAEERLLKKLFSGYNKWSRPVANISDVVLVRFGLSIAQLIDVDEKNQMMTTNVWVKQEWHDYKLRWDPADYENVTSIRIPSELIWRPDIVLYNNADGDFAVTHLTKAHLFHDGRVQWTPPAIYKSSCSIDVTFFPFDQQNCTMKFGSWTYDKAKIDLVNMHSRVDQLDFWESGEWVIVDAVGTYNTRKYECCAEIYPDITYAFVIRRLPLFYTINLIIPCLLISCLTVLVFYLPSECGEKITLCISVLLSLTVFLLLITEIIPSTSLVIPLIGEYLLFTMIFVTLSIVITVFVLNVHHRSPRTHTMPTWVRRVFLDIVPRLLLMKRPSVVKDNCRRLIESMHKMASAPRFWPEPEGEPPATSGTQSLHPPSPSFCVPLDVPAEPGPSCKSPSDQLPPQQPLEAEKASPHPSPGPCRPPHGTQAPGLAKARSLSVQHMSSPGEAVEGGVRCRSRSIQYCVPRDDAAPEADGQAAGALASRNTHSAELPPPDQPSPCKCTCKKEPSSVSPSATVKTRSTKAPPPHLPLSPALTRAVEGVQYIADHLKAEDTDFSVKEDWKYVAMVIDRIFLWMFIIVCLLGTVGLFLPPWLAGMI
Sequence of Neuronal acetylcholine receptor; alpha2/beta2 (P12389 whole entry): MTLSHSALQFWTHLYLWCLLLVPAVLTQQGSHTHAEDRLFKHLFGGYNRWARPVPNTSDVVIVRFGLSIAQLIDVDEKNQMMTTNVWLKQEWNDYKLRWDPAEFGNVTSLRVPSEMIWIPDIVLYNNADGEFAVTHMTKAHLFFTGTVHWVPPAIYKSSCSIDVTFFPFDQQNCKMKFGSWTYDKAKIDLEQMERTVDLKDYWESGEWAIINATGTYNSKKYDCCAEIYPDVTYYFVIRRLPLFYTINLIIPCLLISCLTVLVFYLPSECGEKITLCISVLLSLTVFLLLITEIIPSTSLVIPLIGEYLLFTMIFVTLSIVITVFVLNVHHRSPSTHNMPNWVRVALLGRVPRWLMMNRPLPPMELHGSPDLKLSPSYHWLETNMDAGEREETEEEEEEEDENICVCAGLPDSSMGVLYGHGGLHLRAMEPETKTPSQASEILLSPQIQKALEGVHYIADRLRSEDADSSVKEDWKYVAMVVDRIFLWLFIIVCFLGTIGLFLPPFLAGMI
Sequence of Neuronal acetylcholine receptor; alpha2/beta2 (P12390 whole entry): as the sequence (P12390 whole entry) above
Sequence of Neuronal acetylcholine receptor; alpha2/beta4 (P12389 whole entry): as the sequence (P12389 whole entry) above
Sequence of Neuronal acetylcholine receptor; alpha2/beta4 (P12392 whole entry): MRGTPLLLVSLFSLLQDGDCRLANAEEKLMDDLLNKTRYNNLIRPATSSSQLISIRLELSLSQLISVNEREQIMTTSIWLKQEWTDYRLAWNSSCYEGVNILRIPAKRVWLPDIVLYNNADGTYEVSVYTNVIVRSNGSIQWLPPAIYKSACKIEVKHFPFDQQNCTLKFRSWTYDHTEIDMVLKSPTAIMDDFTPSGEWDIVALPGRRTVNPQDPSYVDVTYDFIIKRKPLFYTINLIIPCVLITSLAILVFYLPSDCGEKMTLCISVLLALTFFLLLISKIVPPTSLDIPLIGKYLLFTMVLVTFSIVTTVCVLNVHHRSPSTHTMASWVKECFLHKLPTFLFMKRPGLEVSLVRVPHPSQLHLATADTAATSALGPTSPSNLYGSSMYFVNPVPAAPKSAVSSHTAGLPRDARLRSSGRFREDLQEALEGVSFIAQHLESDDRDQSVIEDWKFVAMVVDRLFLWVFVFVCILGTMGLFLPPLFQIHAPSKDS
Sequence of Neuronal acetylcholine receptor; alpha4/beta4 (P09483 whole entry): as the sequence (P09483 whole entry) above
Sequence of Neuronal acetylcholine receptor; alpha4/beta4 (P12392 whole entry): as the sequence (P12392 whole entry) above
Sequence of Neuronal acetylcholine receptor; alpha3/beta4 (P04757 whole entry): as the sequence (P04757 whole entry) above
Sequence of Neuronal acetylcholine receptor; alpha3/beta4 (P12392 whole entry): as the sequence (P12392 whole entry) above

SMILES: OCc1cc(-c2cncc(OC[C@@H]3CCN3)c2)on1
- Efficacy [1]: 66%
- Ki [2]: 81 nM
- Activity [3]: Active
- EC50 [4]: 25 nM
- Ratio Ki [5]: 20000
- Ki [6]: 6660 nM
- Ki [7]: 0.31 nM
- Ki [8]: 0.32 nM
- Ki [9]: 310 nM
- Efficacy [10]: 13%
- IC50 [11]: 16 nM
- Ki [12]: 0.31 nM
- Ki [13]: 2.9 nM
